These results are taken from ChEMBL document CHEMBL2375315, “Alkaloids from the deep-sea-derived fungus Aspergillus westerdijkiae DFFSCS013” (J Nat Prod, 2013).

Type in all cases: functional, cell-based
One assay has as its system HL-60. As to the kind of experiment: Cytotoxicity against human HL60 cells by MTT assay. An outline of the steps:
(§1)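 Human tumour lines (erythroid leukemic K562, promyelocytic leukemia HL-60, breast adenocarcinoma MCF-7, lung carcinoma A549) exposed to compounds; viability read by MTT method, following a previously published protocol; IC50 values derived.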

A further assay deals with MCF7. As to the kind of experiment: Cytotoxicity against human MCF7 cells by MTT assay. An outline of the steps:
as §1
For orientation: Formazan colour is commonly taken as a measure of viable cells.

The test system of a further assay is K562. As to the kind of experiment: Cytotoxicity against human K562 cells by MTT assay. In outline:
as §1

A further assay concerns A549. Nature of the assay: Cytotoxicity against human A549 cells by MTT assay. An outline of the steps:
as §1

Consider `CC1(C)C=Cc2c(ccc3c2NC(=O)[C@@]32[C@@H](O)[C@@]34NC(=O)[C@]5(CCCN5C3=O)C[C@H]4C2(C)C)O1`, for which the IC50 in the assay with HL-60 was more than 10 µM; in the assay with MCF7, more than 10 µM; in the assay with K562, 53 µM; in the assay on A549, more than 10 µM.
On to `CC(C)CC(=O)OC(/C(=N/O)C(N)=O)C(C)C` (configuration not stated), for which the IC50 in the assay on HL-60, with MCF7, in the assay on K562 and in the assay with A549 was more than 10 µM throughout.
Turning to `C[C@H]1NC(=O)c2ccccc2-n2c1nc1ccccc1c2=O`, the IC50 in the assay with HL-60, in the assay with MCF7, in the assay with K562 and with A549 was more than 10 µM throughout.
`C[C@@H]1NC(=O)c2ccccc2-n2c1nc1c(O)cccc1c2=O`: the IC50 with HL-60, with MCF7, in the assay on K562 and in the assay with A549 was more than 10 µM in each case.
`O=C1NCc2nc3c(O)cccc3c(=O)n2-c2ccccc21`: the IC50 with HL-60, in the assay with MCF7, in the assay on K562 and with A549 was more than 10 µM in each case.
Take `C[C@@H]1NC(=O)c2ccccc2-n2c1nc1c(c2=O)C=CC=CO1`: the IC50 with HL-60, in the assay with MCF7, in the assay on K562 and in the assay with A549 was more than 10 µM each time.
`CC1(C)C=Cc2c3c(cc(Cl)c2O1)[C@@]1(C(=O)N3)[C@H](O)[C@@]23NC(=O)[C@]4(CCCN4C2=O)C[C@H]3C1(C)C`: the IC50 in the assay on HL-60 is more than 10 µM; in the assay with MCF7 it was more than 10 µM; in the assay with K562, 44 µM; with A549, more than 10 µM.
Turning to `CC1(C)C=Cc2c(ccc3c2NC(=O)[C@@]32[C@H](O)[C@@]34NC(=O)[C@]5(CCCN5C3=O)C[C@H]4C2(C)C)O1` [SCLEROTIAMIDE], the 50% inhibitory concentration (IC50) in the assay on HL-60 was 45 µM; with MCF7, more than 10 µM; in the assay on K562 it was 26 µM; in the assay with A549 it was more than 10 µM.

A word on the IC50: it is the concentration at which inhibition is half-maximal. A lower IC50 goes with higher potency.
